INH data for one compound are collected here from ChEMBL document CHEMBL3425433, “Discovery of bicyclic pyrazoles as class III histone deacetylase SIRT1 and SIRT2 inhibitors” (Bioorg Med Chem Lett, 2015).

This experiment concerns the target T1, NAD-dependent protein deacetylase sirtuin-1 (Homo sapiens) (UniProt Q96EB6).
T1 sequence (whole entry): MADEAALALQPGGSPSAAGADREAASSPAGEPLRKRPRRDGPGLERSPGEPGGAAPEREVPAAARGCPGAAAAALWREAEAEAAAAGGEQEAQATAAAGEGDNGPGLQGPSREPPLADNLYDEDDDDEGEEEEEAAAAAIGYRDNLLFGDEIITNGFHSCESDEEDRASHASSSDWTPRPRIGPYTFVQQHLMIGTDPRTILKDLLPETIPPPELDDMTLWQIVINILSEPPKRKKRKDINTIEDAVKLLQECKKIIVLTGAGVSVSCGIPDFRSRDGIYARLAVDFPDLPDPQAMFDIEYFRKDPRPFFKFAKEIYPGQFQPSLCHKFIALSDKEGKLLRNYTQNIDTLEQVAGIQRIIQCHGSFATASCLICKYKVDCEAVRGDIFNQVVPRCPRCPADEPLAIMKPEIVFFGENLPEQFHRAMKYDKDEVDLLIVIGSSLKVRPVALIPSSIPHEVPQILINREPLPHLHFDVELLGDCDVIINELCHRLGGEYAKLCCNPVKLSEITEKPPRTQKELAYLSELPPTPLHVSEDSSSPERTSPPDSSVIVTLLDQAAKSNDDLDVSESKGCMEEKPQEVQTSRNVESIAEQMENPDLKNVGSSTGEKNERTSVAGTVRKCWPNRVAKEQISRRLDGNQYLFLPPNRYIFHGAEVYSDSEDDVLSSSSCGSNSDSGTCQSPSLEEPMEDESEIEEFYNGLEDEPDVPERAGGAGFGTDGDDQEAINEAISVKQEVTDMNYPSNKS
Nature of the experiment: Inhibition of SIRT1-mediated endogenous p53 deacetylase activity in human Namalwa cells assessed as concentration required to […] to twice the basal level after 3 hrs by ELISA. In kind it is cell-based. The method, boiled down:
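Namalwa cells, 50,000/well, were exposed 3 h at 37 °C, 5% CO2, to 0.005–50 µM final (0.95% DMSO). Lysates were ELISA-captured on anti-p53 (DO-1), probed overnight with anti-acetyl-Lys382-p53, then HRP conjugate and Amplex Red (15 min; ex 550/em 610 nm). IC2xB is the concentration doubling basal (lowest) fluorescence. Means of three experiments.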
(In an ELISA, binding on a coated surface is turned into a signal by an enzyme label.)

Each structure is given as a SMILES string.

Regarding `NC(=O)C1CCCc2c1[nH]c1ccc(Cl)cc21` (racemic), the INH came to 0.6 µM.
